Source: PubChem
Bfl-1 A1 inh: caspase 3/7 activation in MEF A1-2A-BIM cells, primary screen, A1 inhibitor project, cell-based, luminescence, HTS. 330,000 compounds, 0.066% hits. caspase activation, % (test concentration not listed). Caspase-Glo 3/7 luminescence, 3 h; percent of clofoctol response, vehicle zero;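 active = over half of replicate activation scores above 10%, or exactly half above 10 with the replicate mean above 10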
UPR XBP1 act: activators of adaptive XBP1 UPR arm, primary screen, cell-based, CHO-XBP1 luciferase reporter, luminescence, uHTS. AID 463104, 2010. IRE1-XBP1 UPR activation; percent of tunicamycin response, DMSO as zero. activation, % at 20 µM. 330,000 compounds, 0.33% hits;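 active = versus positive control, 20 µM dose yields 30% or more activation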;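 also: 100% = tunicamycin at 10 µg/mL and 0% = DMSO only wells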
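Material: IRE1-XBP1 luciferase reporter CHO line / Quantity: one thousand reporter cells per well / Buffer or medium: F12 with 10% serum / Compound: 20 µM single concentration, DMSO 1% / Times: 6 h treatment, 37 °C / Detection: Steady-Glo luciferase glow luminescence, 10 min after reagent addition / Benchmarks: tunicamycin high, DMSO low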
CHOP inh: inhibitors of CHOP promoter induction, primary screen, cell-based, unfolded protein response, luciferase reporter. CHO-K1 CHOP-promoter luciferase, tunicamycin-induced, 15-18 h. inhibition, % at 10 µM. 220,000 compounds, 3.8% hits;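 active = compounds that reduced the stress-induced luciferase reporter signal by more than about 70% of percent inhibition, limit read from the data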;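 also: 0% = tunicamycin plus vehicle and 100% = wells without tunicamycin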
UPR CHOP act: activators of apoptotic CHOP UPR arm, primary screen, cell-based, CHO-CHOP luciferase reporter, luminescence, uHTS | AID 449763, 2010 | UPR activation; percent of tunicamycin response over DMSO baseline | activation, % at 10 µM | 330,000 compounds, 0.34% hits;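 active = at 10 µM dose, activation of 40% or more, normalized to positive control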;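 also: 100% = tunicamycin at 10 µg/mL and 0% = DMSO alone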
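System: CHO CHOP reporter cells. Amount: 500 cells per well. Buffer or medium: F12 medium, 10% FBS. Compound dosing: one dose, 10 µM in 0.5% DMSO. Incubation: 6 h compound exposure at 37 °C after overnight seeding. Technique: Steady-Glo luciferase luminescence. Benchmarks: tunicamycin and DMSO controls.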
* = called active by the depositor. The full list was thinned out, with hits kept by preference.

COC(=O)/C(C#N)=C/c1c(Oc2cccc(C)c2C)nc2ccccn2c1=O was read as Bfl-1 A1 inh 0.3, UPR XBP1 act 8.0, CHOP inh 86.4* and UPR CHOP act -0.6.
For CCN=C(Nc1cccc(F)c1)SC1CC(=O)N(c2ccc(OC)cc2)C1=O (stereo not drawn) the results were Bfl-1 A1 inh 0.4, UPR XBP1 act -2.7, CHOP inh 90.2* and UPR CHOP act 0.1.
`COC(=O)c1ccc(Oc2nc3c(c(=O)n(C)c(=O)n3C)n2CCC(C)C)cc1` gave Bfl-1 A1 inh -0.3, UPR XBP1 act -4.4, CHOP inh 75.4* and UPR CHOP act 1.5.
`FC(F)(F)c1cccc(NC(=S)N2CCCC2)c1` gave Bfl-1 A1 inh 0.5, UPR XBP1 act -2.4 and UPR CHOP act 1.9.
C#CCn1cc(/C=N/NC(=O)COc2cccc3cccnc23)c2ccccc21 was read as Bfl-1 A1 inh 0.5, UPR XBP1 act 1.0, CHOP inh 103.1* and UPR CHOP act -2.1.
Screening Cc1cc2c(s1)c1cnn(CC(=O)NCCc3ccccc3)c(=O)c1n2C returned Bfl-1 A1 inh -0.2, UPR XBP1 act -4.2, CHOP inh 86.9* and UPR CHOP act -1.0.
Screening Cc1ccc(NC(=O)CN(C)C2CCCCC2)cc1Cl returned Bfl-1 A1 inh -0.1, UPR XBP1 act -3.3 and UPR CHOP act -0.6.
Cc1ccccc1-c1nnc(-c2cccs2)o1 was read as Bfl-1 A1 inh -11.3, UPR XBP1 act 2.4, CHOP inh -9.2 and UPR CHOP act 4.6.
For Cc1ccc(Cn2cccc2/C=C2/C(=N)N3C=CSC3=NC2=O)cc1 the results were Bfl-1 A1 inh 2.4, UPR XBP1 act 13.7, CHOP inh 94.0* and UPR CHOP act 2.6.
CC(=O)Nc1cccc(C(=O)N2CCC(n3nccc3NC(=O)CC(C)C)CC2)c1 was read as Bfl-1 A1 inh 0.3, UPR XBP1 act -2.8 and UPR CHOP act 0.1.
Cc1ccc(NC(=O)CCN2CC(C)OC(C)C2)cc1 (stereo not drawn) was read as Bfl-1 A1 inh -0.5, UPR XBP1 act -2.9 and UPR CHOP act 0.6.
Screening CCc1ccc(S(=O)(=O)/N=C2\C=C(Nc3ccc(O)cc3)C(=O)c3ccccc32)cc1 returned Bfl-1 A1 inh 0.8, UPR XBP1 act -9.6 and UPR CHOP act 3.0.
Screening COC(=O)c1ccc(N2CCN(S(=O)(=O)c3ccc(Br)cc3)CC2)c([N+](=O)[O-])c1 returned Bfl-1 A1 inh -0.4, UPR XBP1 act 0.0, CHOP inh 54.4 and UPR CHOP act 4.5.
Screening CCOc1ccc(NC(=O)CN2C(=O)COc3ccc(Cl)cc32)cc1 returned Bfl-1 A1 inh 0.4, UPR XBP1 act 1.5, CHOP inh 76.0* and UPR CHOP act -0.2.
COc1cccc(-c2csc3nnc(SCC(=O)c4ccc(NC(C)=O)cc4)n23)c1 was read as Bfl-1 A1 inh 0.4, UPR XBP1 act -1.3, CHOP inh 78.6* and UPR CHOP act 0.8.
O=Cc1ccc(OCc2cccc(C(F)(F)F)c2)cc1O was read as Bfl-1 A1 inh -0.1, UPR XBP1 act -2.4, CHOP inh 47.1 and UPR CHOP act 1.3.
For CCOC(=O)c1c(C)[nH]c(C(=O)CSc2nnc(-c3cccs3)n2Cc2ccccc2)c1C the results were Bfl-1 A1 inh -0.4, UPR XBP1 act 16.8, CHOP inh 78.8* and UPR CHOP act -0.3.
`CCOC(=O)c1c(C)[nH]c(C(=O)COC(=O)C2(C)CC2(Cl)Cl)c1C` (stereo not drawn) gave Bfl-1 A1 inh -2.0, UPR XBP1 act 4.7, CHOP inh 80.6* and UPR CHOP act 1.3.
`O=C(CSc1nc(C2CC2)nc2ccccc12)N1CCCCC1` gave Bfl-1 A1 inh -0.3, UPR XBP1 act -2.5 and UPR CHOP act 1.7.
Screening CCOc1ccc(/C=N/NC(=O)Cc2csc(Nc3cccc(C(F)(F)F)c3)n2)c(OCC)c1 returned Bfl-1 A1 inh 0.0, UPR XBP1 act -1.0, CHOP inh 21.3 and UPR CHOP act 4.1.
For Cn1c(SCc2ccccc2Cl)nc2c1c(=O)[nH]c(=O)n2C the results were Bfl-1 A1 inh -0.7, UPR XBP1 act 2.1 and UPR CHOP act 3.6.
